{"data": "Measurements gathered from unrelated publications", "target": "Serine/threonine-protein kinase STK11 (STK11, Homo sapiens, UniProt Q15831)", "Residues used in one study (Q15831 1-433)": "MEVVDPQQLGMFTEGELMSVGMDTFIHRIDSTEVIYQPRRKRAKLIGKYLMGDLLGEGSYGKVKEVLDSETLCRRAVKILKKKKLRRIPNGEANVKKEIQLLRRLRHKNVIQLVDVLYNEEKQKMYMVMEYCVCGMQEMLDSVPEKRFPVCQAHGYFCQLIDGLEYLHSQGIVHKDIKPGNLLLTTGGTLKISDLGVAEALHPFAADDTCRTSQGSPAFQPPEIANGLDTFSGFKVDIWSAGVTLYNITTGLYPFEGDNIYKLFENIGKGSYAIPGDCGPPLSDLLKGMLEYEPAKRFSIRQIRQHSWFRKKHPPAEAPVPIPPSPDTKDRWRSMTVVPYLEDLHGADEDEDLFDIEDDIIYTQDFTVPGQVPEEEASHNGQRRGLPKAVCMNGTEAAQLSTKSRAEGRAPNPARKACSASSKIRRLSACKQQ", "note": "Each line is one published result; the experiments were not run side by side."}
{"SMILES": "N#CC1(c2ccccn2)CCN(Cc2cc(C(=O)O)c(=O)n3ccccc23)CC1", "assay": "cell-free assay, competition with immobilised ligand", "conditions": "1 µM", "quantity": "remaining binding", "result": "100%"}
{"SMILES": "CC(C)(C)c1cc(C=C(C#N)C#N)cc(Br)c1O", "assay": "enzyme activity, inhibitor", "conditions": "0.5 µM", "quantity": "remaining activity", "result": "85.2%"}
{"SMILES": "Cc1nn(C)cc1-c1nc2c(N3CCN(Cc4ccc(Cl)cc4)CC3)c(Cl)cnc2[nH]1", "assay": "binding, competition with immobilised ligand", "conditions": "1 µM", "quantity": "remaining binding", "result": "100%"}
{"SMILES": "Cn1cncc1[C@@](O)(COc1ccc(C#N)cc1-c1ccc(OC(F)(F)F)cc1)c1ccc(C#N)cc1", "assay": "cell-free assay, competition with immobilised ligand", "conditions": "1 µM", "quantity": "remaining binding", "result": "100%"}
{"SMILES": "Nc1ncc(-c2nc(N3CCOCC3)nc(N3CCOCC3)n2)c(C(F)F)n1", "assay": "binding, competition with immobilised ligand", "conditions": "10 µM", "quantity": "remaining binding", "result": "91%"}
{"SMILES": "COc1ncccc1-c1cnn2ccc(N3CCN(C(=O)OC(C)C)CC3)nc12", "assay": "binding, competition with immobilised ligand", "conditions": "1 µM", "quantity": "remaining binding", "result": "9.7%"}
{"SMILES": "O=c1[nH]c2ccccc2n1C1CCN(Cc2ccc(-c3[nH]c4cc5ncnc5cc4nc3-c3ccccc3)cc2)CC1", "assay": "cell-free assay", "conditions": "0.5 µM", "quantity": "remaining signal", "result": "95.6%"}
{"SMILES": "COc1cc(Nc2ncc(F)c(Nc3ccc4c(n3)NC(=O)C(C)(C)O4)n2)cc(OC)c1OC", "assay": "binding", "conditions": "10 µM", "quantity": "inhibition", "result": "0%"}
